Calls of active or inactive are those of the source. The rule behind the calls is not given here.
What was measured:
AML12 [1] = assay: Activation of CPT1A in mouse AML12 cells assessed as inhibition of oleic acid-induced lipid accumulation using L-carnitine and palmitoyl CoA as substrates pretreated with ETO for 6 hrs followed by addition of compound at 20 uM measured after 48 hrs by […] reagent based enzymatic assay; format: cell-based
Summary of the method: (§1)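 Lysates of AML12 cells grown in medium with 0.15 mM oleic acid. Cells pretreated 6 h with ETO or with DMSO, then exposed to compound for 24 h (legend says 48 h). Lysis by sonication in 0.5 M Tris, 0.15 M KCl and protease inhibitors. Protein measured by Bradford. Activity expressed as nmol CoA-SH released per min per mg protein. Mean ± SEM, n = 3.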

AML12 [2] = assay: Cytotoxicity against mouse AML12 cells assessed as cell viability at 40 uM measured after 24 hrs by MTT assay; format: cell-based; details: aml12, 24 h
AML12 [3] = assay: Inhibition of oleic acid-induced lipid accumulation in mouse AML12 cells with Si-RNA-induced ACSL1 knockdown; format: functional, cell-based
AML12 [4] = assay: Activation of CPT1A in mouse AML12 cells assessed as inhibition of oleic acid-induced lipid accumulation using L-carnitine and palmitoyl CoA as substrates at 40 uM measured after 48 hrs by […] reagent based enzymatic assay relative to control; format: cell-based; details: filed as activator; summary of the method: as §1
AML12 [5] = assay: Inhibition of oleic acid-induced lipid accumulation in mouse AML12 cells with Si-RNA-induced FADS3 knockdown; format: functional, cell-based
AML12 [6] = assay: Inhibition of oleic acid-induced lipid accumulation in mouse AML12 cells with Si-RNA-induced ECHS1 knockdown; format: functional, cell-based
AML12 [7] = assay: Cytotoxicity against mouse AML12 cells assessed as cell viability at 20 uM measured after 24 hrs by MTT assay; format: cell-based; details: aml12, 24 h
AML12 [8] = assay: Inhibition of oleic acid-induced lipid accumulation in mouse AML12 cells assessed as increased expression of CPT1A preincubated with ETO at 40 uM measured after 24 hrs by Oil red O staining based microscopic assay; format: functional, cell-based
Summary of the method: (§2)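 AML12 cells either transfected with siRNA against CPT1A or pretreated with 20 μM etomoxir, with negative-control comparison. Cells then loaded with oleic acid and exposed to compound at 40 μM for 24 h. Lipid read by Oil Red O staining with image quantification. Mean ± SEM, n = 3.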

AML12 [9] = assay: Cytotoxicity against mouse AML12 cells assessed as cell viability at 5 uM measured after 24 hrs by MTT assay; format: cell-based; details: aml12, 24 h
AML12 [10] = assay: Cytotoxicity against mouse AML12 cells assessed as cell viability at 10 uM measured after 24 hrs by MTT assay; format: cell-based; details: aml12, 24 h
AML12 [11] = assay: Inhibition of oleic acid-induced lipid accumulation in mouse AML12 cells at 40 uM preincubated with oleic acid for 24 hrs followed by addition of compounds and measured after 24 hrs by Oil red O staining based microscopic assay; format: functional, cell-based
Summary of the method: (§3)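 Normal mouse liver AML12 cells loaded with 0.15 mM oleic acid in BSA to induce lipid droplets, then given compound for 24 h. DMSO vehicle as control. Stained with Oil Red O and quantified by image analysis. Mean ± SEM, n = 3.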

AML12 [12] = assay: Activation of CPT1A in mouse AML12 cells assessed as inhibition of oleic acid-induced lipid accumulation using L-carnitine and palmitoyl CoA as substrates pretreated with ETO for 6 hrs followed by addition of compound at 40 uM measured after 48 hrs by […] reagent based enzymatic assay; format: cell-based; summary of the method: as §1
AML12 [13] = assay: Inhibition of oleic acid-induced lipid accumulation in mouse AML12 cells with siRNA-induced CPT1A knockdown at 40 uM measured after 24 hrs by Oil red O staining based microscopic assay; format: functional, cell-based; summary of the method: as §2
AML12 [14] = assay: Activation of CPT1A in mouse AML12 cells assessed as inhibition of oleic acid-induced lipid accumulation using L-carnitine and palmitoyl CoA as substrates at 20 uM measured after 48 hrs by […] reagent based assay relative to control; format: cell-based; details: filed as activator; summary of the method: as §1
AML12 [15] = assay: Inhibition of oleic acid-induced lipid accumulation in mouse AML12 cells at 20 uM preincubated with oleic acid for 24 hrs followed by addition of compounds and measured after 24 hrs by Oil red O staining based microscopic assay; format: functional, cell-based; summary of the method: as §3

In the case of CC(C)c1ccc2c(c1)C(=O)C[C@H]1[C@](C)(C(=O)O)CCC[C@]21C, the Activity (AML12 [1]) is reported as “inactive”, the Activity (AML12 [2]) is reported as “Non-Toxic” and the inhibition (AML12 [3]) is reported as “Active”. The fold change (FC) (AML12 [4]) was 1.6, the inhibition (AML12 [5]) was “Active” and the inhibition (AML12 [6]) was “Active”. For the same compound, the Activity (AML12 [7]) was “Non-Toxic”, the inhibition (AML12 [8]) was “inactive” and the Activity (AML12 [9]) was “Non-Toxic”. For the same compound, the Activity (AML12 [10]) was “Non-Toxic”, the inhibition (AML12 [11]) was “Active” and the Activity (AML12 [12]) was “inactive”. For the same compound, the inhibition (AML12 [13]) was “inactive”, the fold change (FC) (AML12 [14]) was 1.5 and the inhibition (AML12 [15]) was “Active”.
